The test system of series [1] is YAQ12A. The series can be described thus: Sedimentation assay of YAQ12A aggregation. Type of series: biochemical. In short, it runs like this: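 Disaggregated peptide was diluted to 100 µM in 10 mM sodium phosphate, pH 7.40, and held at 37 °C without agitation, with or without inhibitor added as lyophilized aliquots. After 98,000 × g for 1 h at 22 °C, 100 µL of the top third went onto analytical C18 RP-HPLC (A220, isocratic water:acetonitrile:TFA 87.5:12.5:0.1). Monomer was quantified from peak area against a standard curve; mean ± S.D. of three replicates.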

Series [2] concerns YAQ12A. The series can be described thus: Electron microscopy of YAQ12A fibrillation products. The series is classed as biochemical. Particulars: 100 μM YAQ12A with 500 μM 5QMe2, 40 h, 37 °C. In a few lines:
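Aggregation products imaged by electron microscopy after incubating monomeric peptide in 10 mM sodium phosphate, pH 7.40, for 40 h at 37 °C, with or without inhibitor. Micrographs were recorded at 15,000 or 39,000× magnification, plus 1.4× from the CCD camera.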

Series [3] is described as follows: Sedimentation equilibrium analytical ultracentrifugation of 5QMe2 alone. Type of series: physicochemical. In short, it runs like this:
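Equilibrium sedimentation of inhibitor alone at 100 µM, 500 µM and 1 mM in 10 mM sodium phosphate, pH 7.40, at 20 °C, in six-sector cells with hourly scans. Rotor speed ran 3000 rpm (1 scan), 36,000 (16), 48,000 (13) and 60,000 rpm (19). A280 was used (A230 for 100 µM). Molecular weight came from global analysis of the three concentrations at each speed.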

Series [4] in a line: Size exclusion chromatography, apparent molecular weight. The series is classed as physicochemical. Particulars: Superdex Peptide 10/300; 10 mM sodium phosphate, 10 mM NaCl, pH 7.40; 0.5 mL/min; 100 μM YAQ12A, 170 μM 5QMe2; 230 nm. (In general: SEC sorts molecules by how far they enter the pores of the column.)

Consider “Anth-K-Q-Q(Me2)-Q-Q(Me2)-Q-CONH2 [5QMe2]”, for which the “time after which more rapid loss of soluble YAQ12A follows the lag period” value in series [1] (100 μM YAQ12A with 100 μM 5QMe2, time course, 37 °C) was ~ 70 h. For the same substance, in series [1] (100 μM YAQ12A with 1 mM 5QMe2, time course to 110 h, 37 °C), the “aggregation of YAQ12A over the time course” value is given as “no aggregation was observed for the entire time period”. In series [1] (1 mM 5QMe2 added to 100 μM YAQ12A after 10 or 20 h of aggregation), the “reversal of YAQ12A aggregation” value is “did not reverse aggregation”. Also, in series [2], the “fibril formation of YAQ12A by electron microscopy” value is reported as “abrogates fibril formation”. Further, the “association state of the inhibitor alone” value in series [3] (100, 500 and 1000 μM, three rotor speeds) is “monomeric”. Moreover, the figures for the “molecular weight of 5QMe2 alone, three concentrations analysed globally” value in series [3] (rotor speed 36,000 rpm), in series [3] (rotor speed 48,000 rpm) and in series [3] (rotor speed 60,000 rpm) were 988.5, 1000.0 and 980.1, respectively. In addition, the “MW^app by size exclusion chromatography” value in series [4] is on record as ~ 1176.0.

For the origin of these results see article PMC2965777 (Biochemistry, 2010).
